Laboratory results from ChEMBL document CHEMBL4177548, “Neuroprotective Lignans from the Fruits of Schisandra bicolor var. tuberculata” (2017).
Active and inactive are the calls of the source. The calls are words filed in the database; no cut-off is given here.

Assays:
SH-SY5Y [1] = experiment: Neuroprotective activity against Abeta (25 to 35)-induced cytotoxicity in human SH-SY5Y cells at 50 uM pre-incubated for 2 hrs before Abeta (25 to 35) addition for 14 hrs by MTT assay (reference value: 60.2%); format: functional, cell-based
SH-SY5Y [2] = experiment: Neuroprotective activity against Abeta (25 to 35)-induced cytotoxicity in human SH-SY5Y cells at 0.0032 to 2 uM pre-incubated for 2 hrs before Abeta (25 to 35) addition for 14 hrs by MTT assay relative to untreated control; format: functional
SH-SY5Y [3] = experiment: Neuroprotective activity against Abeta (25 to 35)-induced cytotoxicity in human SH-SY5Y cells at 2 uM pre-incubated for 2 hrs before Abeta (25 to 35) addition for 14 hrs by MTT assay (reference value: 60.2 to 73.5%); format: functional
SH-SY5Y [4] = experiment: Neuroprotective activity against Abeta (25 to 35)-induced cytotoxicity in human SH-SY5Y cells at 0.08 uM pre-incubated for 2 hrs before Abeta (25 to 35) addition for 14 hrs by MTT assay (reference value: 60.2 to 73.5%); format: functional
SH-SY5Y [5] = experiment: Neuroprotective activity against H2O2-induced cytotoxicity in human SH-SY5Y cells at 0.0032 to 2 uM pre-incubated for 2 hrs before H2O2 addition for 14 hrs by MTT assay relative to untreated control; format: functional
Outline: (§1)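 Hydrogen peroxide injury: SH-SY5Y cells (DMEM, 10% FBS, penicillin/streptomycin) were seeded at 15 000 cells/well and left 24 h. They received test compounds at 0.0032, 0.08 or 2 μM for 2 h before 350 μM H2O2. MTT read-out followed at 14 h: DMSO dissolution, OD 570 nm. Viability is expressed as % of control, triplicate, means ± SEM, one-way ANOVA with Newman-Keuls.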

SH-SY5Y [6] = experiment: Neuroprotective activity against Abeta (25 to 35)-induced cytotoxicity in human SH-SY5Y cells at 0.0032 uM pre-incubated for 2 hrs before Abeta (25 to 35) addition for 14 hrs by MTT assay (reference value: 60.2 to 73.5%); format: functional
SH-SY5Y [7] = experiment: Neuroprotective activity against CoCl2-induced cytotoxicity in human SH-SY5Y cells at 0.0032 uM pre-incubated for 2 hrs before CoCl2 addition for 14 hrs by MTT assay relative to untreated control; format: functional, cell-based
Outline: (§2)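 SH-SY5Y cells were kept in DMEM with 10% FBS plus penicillin/streptomycin and plated at 15 000 cells/well for 24 h. They were pretreated 2 h with compound (0.0032, 0.08, 2 μM), then challenged with 300 μM CoCl2 (chosen to give 50–70% viability). After 14 h, MTT was added, DMSO-solubilised and read at 570 nm. Values are normalized to control (100%), means ± SEM of three replicates.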

SH-SY5Y [8] = experiment: Neuroprotective activity against CoCl2-induced cytotoxicity in human SH-SY5Y cells at 0.0032 to 2 uM pre-incubated for 2 hrs before CoCl2 addition for 14 hrs by MTT assay relative to untreated control; format: functional; outline: as §2
SH-SY5Y [9] = experiment: Neuroprotective activity against H2O2-induced cytotoxicity in human SH-SY5Y cells at 0.0032 uM pre-incubated for 2 hrs before H2O2 addition for 14 hrs by MTT assay relative to untreated control; format: functional, cell-based; outline: as §1

Molecule | Activity (SH-SY5Y [1]) [%] | Activity (SH-SY5Y [2]) [%] | Activity (SH-SY5Y [3]) [%] | Activity (SH-SY5Y [4]) [%] | Activity (SH-SY5Y [5]) [%] | Activity (SH-SY5Y [6]) [%] | Activity (SH-SY5Y [7]) | Activity (SH-SY5Y [8]) [%] | Activity (SH-SY5Y [9])
VITAMIN E | 72.5 |  |  |  |  |  |  |  | 
COc1cc(C[C@@H](COC(C)=O)[C@@H](C)Cc2ccc(O)c(OC)c2)ccc1O |  | >15 | 83.2 | 81 | >15 | 74.1 |  |  | 
COc1ccc(C(=O)O[C@H](c2ccc(OC)c(OC)c2)[C@@H](C)C(C)=O)cc1OC |  | >15 | 80.4 | 85.1 |  | 78.4 | Active |  | 
COc1cc([C@H]2O[C@@H](c3ccc(OC)c(OC)c3)[C@H](C)[C@H]2C)ccc1O |  |  | 75.3 | 75.3 |  | 81.7 | Active |  | 
COc1cc(C[C@@H](C)[C@H](C)Cc2ccc(O)c(OC)c2)ccc1O [(-)-DIHYDROGUAIARETICACID] |  |  | 80.8 | 85.1 |  | 79.2 | Active | >15 | Active
COc1cc([C@H]2c3cc4c(cc3C[C@@H](C)[C@@H]2C)OCO4)ccc1O |  | >15 | 75.7 | 71.9 |  | 84.5 | Active |  | 
C[C@@H]1[C@@H](CO)[C@H](c2ccc3c(c2)OCO3)O[C@H]1c1ccc2c(c1)OCO2 |  | >15 | 87.3 | 94.3 |  | 71.3 | Active |  | 
COc1cc([C@H]2O[C@@H](c3ccc4c(c3)OCO4)[C@H](C)[C@H]2COC(C)=O)ccc1O |  | >15 | 79.3 | 88.6 | >15 | 68.6 | Active |  | Active
COc1cc(C[C@@H](C)[C@H](C)Cc2ccc3c(c2)OCO3)ccc1O |  |  | 72 | 77.1 | >15 | 73.5 | Active |  | 
C=C(Cc1ccc2c(c1)OCO2)[C@H](C)Cc1ccc(O)c(OC)c1 |  | >15 | 78.1 | 78.5 |  | 84.7 |  |  | Active
COc1ccc([C@@H]2O[C@@H](c3ccc(O)c(OC)c3)[C@@H](C)[C@H]2C)cc1O |  | >15 | 71 | 77.1 |  | 64.5 |  |  | 
COc1cc(C[C@@H](COC(C)=O)[C@@H](C)Cc2ccc3c(c2)OCO3)ccc1O |  |  | 69 | 80.8 |  | 68.3 |  |  | 
COc1ccc([C@H]2O[C@@H](c3ccc(OC)c(OC)c3)[C@H](C)[C@@H]2C)cc1OC [GALGRAVIN] |  | >15 | 86.7 | 92.9 | >15 | 76.9 |  |  | 
COc1cc(C[C@H](C)[C@H](CO)Cc2ccc3c(c2)OCO3)ccc1O |  | >15 | 82.4 | 88.2 |  | 75.8 | Active |  | 
COc1cc(C[C@@H](C)[C@H](C)[C@@H](O)c2ccc3c(c2)OCO3)ccc1O |  | >15 | 76.6 | 83.3 | >15 | 81.6 | Active | >15 | Active
COc1ccc([C@H]2O[C@H](c3ccc(OC)c(OC)c3)[C@@H](C)[C@H]2C)cc1OC [GANSCHISANDRINE] |  | >15 | 79.8 | 85.3 |  | 75.1 |  | >15 | 
COc1cc(C[C@H](CO)[C@H](C)Cc2ccc3c(c2)OCO3)ccc1O |  |  | 84.2 | 83.6 |  | 70.8 |  |  | 
COc1cc(C[C@H](C)[C@H](COC(C)=O)Cc2ccc3c(c2)OCO3)ccc1O |  | >15 | 87 | 80.2 | >15 | 73.1 |  |  | 
COc1cc(C[C@H](CO)[C@H](C)Cc2ccc(O)c(OC)c2)ccc1O |  |  | 69.2 | 74.3 | >15 | 77.4 |  |  | 
